From ChEMBL document CHEMBL1137716, “Novel modifications in the series of O-(2-phthalimidoethyl)-N-substituted thiocarbamates and their ring-opened congeners as non-nucleoside HIV-1 reverse transcriptase inhibitors” (Eur J Med Chem, 2009)
Calls of active or inactive are those of the source. The rule behind the calls is not given here.

What was measured:
[1] = test system: Human immunodeficiency virus 1; experiment: Antiviral activity against wild type HIV1 3B in human MT4 cells assessed as protection against viral induced cytopathogenicity by MTT assay; assay type: functional, organism-based; conditions: Human immunodeficiency virus 1, 3B
Procedure, shortened: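 MT-4 cells infected with HIV-1; 50% protection from virus-induced cytopathogenicity read by MTT method; EC50 in micromolar; mean of three separate experiments, triplicate samples varying under 10%.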

[2] = test system: Human immunodeficiency virus 1; experiment: Antiviral activity against HIV1 3B Y181C resistant mutant in human MT4 cells assessed as protection against viral induced cytopathogenicity by MTT assay; assay type: functional, organism-based; conditions: Human immunodeficiency virus 1, 3B
Procedure, shortened: (§1)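 MT-4 cells infected with HIV-1 carrying the NNRTI-resistance mutation were assayed for protection from virus-induced cytopathogenicity, read out as cell viability by MTT. EC50 is the compound concentration giving 50% protection. Values are means of three separate experiments, with variation among triplicate samples under 10%. Efavirenz served as the reference.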

[3] = Selectivity index, ratio of CC50 for human MT4 cells to EC50 for HIV1 3B; assay type: toxicity, cell-based; conditions: read-out: Ratio CC50/EC50
Procedure, shortened: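 Ratio of CC50 in mock-infected MT-4 cells to EC50 for protection from HIV-1 cytopathogenicity, both read by MTT method.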

[4] = Cytotoxicity against mock-infected human MT4 cells by MTT assay; assay type: cell-based
Procedure, shortened: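 Mock-infected MT-4 cells, tested in parallel with the antiviral assay; viability read by MTT method; CC50 is the concentration lowering viability by 50%; mean of three separate experiments, triplicate variation under 10%.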

[5] = test system: Human immunodeficiency virus 1; experiment: Antiviral activity against HIV1 3B Y181C/K103N double mutant in human MT4 cells assessed as protection against viral induced cytopathogenicity by MTT assay; assay type: functional, organism-based; procedure, shortened: as §1
[6] = test system: Human immunodeficiency virus 1; experiment: Antiviral activity against HIV1 3B K103R resistant mutant in human MT4 cells assessed as protection against viral induced cytopathogenicity by MTT assay; conditions: Human immunodeficiency virus 1, 3B

For `COc1ccc(NC(=S)OCCN2C(=O)c3ccc(C)cc3C2=O)cc1`, the EC50 [1] was 0.03 µM, the EC50 [2] was 44 µM and the selectivity ratio [3] was > 3330. The CC50 [4] was > 100 µM and the Activity [5] was “inactive”.
For `O=C1Nc2ccc(Cl)cc2[C@@](C#CC2CC2)(C(F)(F)F)O1` [EFAVIRENZ], the EC50 [2] was 0.02 µM.
Work on `Cc1ccc(NC(=S)OC[C@@H](C)N2C(=O)c3ccccc3C2=O)cc1` yielded an EC50 [1] of 0.07 µM, an EC50 [2] of 9 µM and a selectivity ratio [3] of 1090. For the same compound, the CC50 [4] was 76 µM and the Activity [5] was “inactive”.
In the case of `CCc1ccc(NC(=S)OCCN2C(=O)c3ccc(C)cc3C2=O)cc1`, the EC50 [1] is reported as 0.02 µM, the EC50 [2] is reported as 16 µM and the selectivity ratio [3] is reported as 2150. For the same compound, the CC50 [4] was 43 µM and the Activity [5] was “inactive”.
For `Cc1ccc2c(c1)C(=O)N(C(C)COC(=S)Nc1ccc(Cl)cc1)C2=O` (racemic), the EC50 [1] was 0.06 µM, the EC50 [2] was 4 µM and the selectivity ratio [3] was 567. For the same compound, the CC50 [4] was 34 µM and the Activity [5] was “inactive”.
For `Cc1ccc2c(c1)C(=O)N(CCOC(=S)Nc1ccc(I)cc1)C2=O`, the EC50 [1] was 0.01 µM, the EC50 [2] was 9 µM and the selectivity ratio [3] was 8900. The CC50 [4] was 89 µM and the Activity [5] was “inactive”.
`Cc1ccc2c(c1)C(=O)N(CCOC(=S)Nc1ccc(F)cc1)C2=O` showed an EC50 [1] of 0.03 µM, an EC50 [2] of 68 µM and a selectivity ratio [3] of 3330. For the same compound, the CC50 [4] was 100 µM and the Activity [5] was “inactive”.
In the case of `C[C@H](COC(=S)Nc1ccc(Cl)cc1)NC(=O)c1ccccc1C(=O)O`, the EC50 [1] is reported as 0.3 µM, the EC50 [2] is reported as 18 µM and the selectivity ratio [3] is reported as > 333. For the same compound, the CC50 [4] was > 100 µM and the Activity [5] was “inactive”.
With `O=C1c2ccccc2C(=O)N1CCOC(=S)Nc1ccc(Cl)c([N+](=O)[O-])c1` the EC50 [1] was 0.05 µM, the EC50 [2] was 2.8 µM and the selectivity ratio [3] was > 2000. For the same compound, the CC50 [4] was > 100 µM and the Activity [5] was “inactive”.
Work on `Cc1ccc(NC(=S)OCC(C)N2C(=O)c3ccc(C)cc3C2=O)cc1` (racemic) yielded an EC50 [1] of 0.1 µM, an EC50 [2] of 12 µM and a selectivity ratio [3] of 410. For the same compound, the CC50 [4] was 41 µM and the Activity [5] was “inactive”.
For `Cc1ccc2c(c1)C(=O)N(CCOC(=S)Nc1ccc(Cl)c([N+](=O)[O-])c1)C2=O`, the EC50 [1] was 0.05 µM, the EC50 [2] was 30 µM and the selectivity ratio [3] was > 2000. The CC50 [4] was > 100 µM and the Activity [5] was “inactive”.
With `S=C(NCCc1ccccn1)Nc1ccc(Br)cn1` [TROVIRDINE] the EC50 [1] was 0.02 µM, the EC50 [2] was 15 µM and the selectivity ratio [3] was 3000.
With `Cc1ccc2c(c1)C(=O)N(CCOC(=S)Nc1ccc(C#N)cc1)C2=O` the EC50 [1] was 0.01 µM, the EC50 [2] was 4.5 µM and the selectivity ratio [3] was 5700. The CC50 [4] was 57 µM and the Activity [5] was “inactive”.
With `O=C(O)c1ccccc1C(=O)NCCOC(=S)Nc1ccc(F)cc1F` the EC50 [1] was 3.8 µM, the selectivity ratio [3] was > 26.3 and the CC50 [4] was > 100 µM. For the same compound, the Activity [5] was “inactive”.
For `O=C1c2ccccc2C(=O)N1CCOC(=S)Nc1c(F)cccc1F`, the EC50 [1] was 7 µM, the selectivity ratio [3] was > 14.3 and the CC50 [4] was > 100 µM. For the same compound, the Activity [5] was “inactive”.
In the case of `O=C(O)c1ccccc1C(=O)NCCOC(=S)Nc1cc(F)ccc1F`, the EC50 [1] is reported as 51 µM, the selectivity ratio [3] is reported as > 2 and the CC50 [4] is reported as > 100 µM. The Activity [5] was “inactive”.
In the case of `O=C1c2ccccc2C(=O)N1CCOC(=S)Nc1ccc(Cl)c(Cl)c1`, the EC50 [1] is reported as 0.2 µM, the selectivity ratio [3] is reported as > 500 and the CC50 [4] is reported as > 100 µM. For the same compound, the Activity [5] was “inactive”.
`C[C@H](COC(=S)Nc1ccc(Cl)cc1)N1C(=O)c2ccccc2C1=O` gave an EC50 [1] of 0.01 µM, an EC50 [6] of 4.8 µM and an EC50 [2] of 1.3 µM. For the same compound, the selectivity ratio [3] was 4800, the CC50 [4] was 48 µM and the Activity [5] was “inactive”.
For `CC(=O)c1ccc(NC(=S)OCCN2C(=O)c3ccc(C)cc3C2=O)cc1`, the EC50 [1] was 0.07 µM, the selectivity ratio [3] was > 1430 and the CC50 [4] was > 100 µM. For the same compound, the Activity [5] was “inactive”.
With `O=C1c2ccccc2C(=O)N1CCOC(=S)Nc1cc(F)ccc1F` the EC50 [1] was 8 µM, the selectivity ratio [3] was > 12.5 and the CC50 [4] was > 100 µM. The Activity [5] was “inactive”.
For `CCCCNC(=S)OCCN1C(=O)c2ccccc2C1=O`, the EC50 [1] was 7.2 µM, the selectivity ratio [3] was > 13.9 and the CC50 [4] was > 100 µM. For the same compound, the Activity [5] was “inactive”.
In the case of `O=C(O)c1ccccc1C(=O)NCCOC(=S)Nc1c(F)cccc1F`, the EC50 [1] is reported as 45 µM, the selectivity ratio [3] is reported as > 2.2 and the CC50 [4] is reported as > 100 µM. For the same compound, the Activity [5] was “inactive”.
With `Cc1cc(Br)cc(C)c1NC(=S)OCCN1C(=O)c2ccccc2C1=O` the EC50 [1] was 9 µM, the selectivity ratio [3] was > 11.1 and the CC50 [4] was > 100 µM. The Activity [5] was “inactive”.
In the case of `Cc1ccc(NC(=S)OC[C@@H](C)NC(=O)c2ccccc2C(=O)O)cc1`, the EC50 [1] is reported as 2.3 µM, the selectivity ratio [3] is reported as > 43.5 and the CC50 [4] is reported as > 100 µM. The Activity [5] was “inactive”.
For `O=C1c2ccccc2C(=O)N1CCOC(=S)NCCc1ccccc1`, the EC50 [1] was 9.2 µM, the selectivity ratio [3] was > 10.9 and the CC50 [4] was > 100 µM. The Activity [5] was “inactive”.
